# Results collected from several papers.
Compound,assay,system,setting,kinetic solubility
C=CC(=O)Nc1cc(Nc2nccc(Nc3cc(Cl)c(F)cc3C(C)(C)O)n2)c(OC)cc1N1CC[C@@H](N(C)C)C1,,aqueous buffer,pH 7.4,616 µM
CC(=O)Nc1cc(Nc2cc(NC3CC3)n3ncc(C#N)c3n2)ccc1N[C@@H]1CCCOC1,shake flask,PBS,"24 h, pH 7.4, 22 °C",2.4 µg/mL
CNC(=O)[C@H](Cc1c[nH]cn1)NC(=O)CN(CCCc1ccccc1)CC(=O)OC,,PBS,"24 h, pH 7.4",179 µM
O=C1CCC(N2C(=O)c3cccc(NCCCCNC(=O)c4cccc(C#Cc5cc(NC(=O)Nc6ccnc(Cl)c6)ccn5)c4)c3C2=O)C(=O)N1 (stereo not drawn),,PBS,"24 h, pH 7.4",< 1.56 µM
CN[C@@H]1CCCN(c2ccc(Nc3cc(NC4CC4)n4ncc(C#N)c4n3)cc2NC(C)=O)C1,shake flask,PBS,"24 h, pH 7.4, 22 °C",52 µg/mL
Fc1ccc(Nc2c(-c3ccccn3)nc3ccc(C4CC4)cn23)cc1,,aqueous buffer,24 h,3 µM
COC(=O)CN(CC(=O)N[C@@H](Cc1c[nH]cn1)C(=O)OC)Cc1ccccc1,,PBS,"24 h, pH 7.4",191 µM
CCOC(=O)NS(=O)(=O)c1sc(CC(C)C)cc1-c1ccc2c(c1)CN(C(=O)OCC)C2,,aqueous buffer,"pH 7.4, 37 °C",58 µM
CC(=O)Nc1cc(Nc2cc(NC3CC3)n3ncc(C#N)c3n2)ccc1N(C)[C@@H]1CCOC1,shake flask,PBS,"24 h, pH 7.4, 22 °C",25 µg/mL
O=C(O)CN(CCCc1ccccc1)CC(=O)N[C@@H](Cc1c[nH]cn1)C(=O)NCc1ccccc1,,PBS,"24 h, pH 7.4",179 µM
CC(=O)Nc1cc(Nc2cc(NC3CC3)n3ncc(C#N)c3n2)ccc1N(C)C1COC1,shake flask,PBS,"24 h, pH 7.4, 22 °C",0.9 µg/mL
Cc1cc(Nc2ccc(C(F)(F)F)cc2)c2ccccc2n1,,PBS,pH 6.5,83 µM
CCOC(=O)NS(=O)(=O)c1sc(CC(C)C)cc1-c1ccc2c(c1)CN(C(C)=O)C2,,aqueous buffer,"pH 7.4, 37 °C",35 µM
CCC(=O)Nc1cc(Nc2cc(NC3CC3)n3ncc(C#N)c3n2)ccc1N1CCC[C@@H](NC)C1,shake flask,PBS,"24 h, pH 7.4, 22 °C",65 µg/mL
CNC(=O)[C@H](Cc1c[nH]cn1)NC(=O)CN(CC(=O)O)Cc1ccccc1,,PBS,"24 h, pH 7.4",151 µM
Cc1cc(Nc2ccc(S(F)(F)(F)(F)F)cc2)n2ccnc2n1,,simulated gastric fluid,"pH 2, acidic",> 285 µM
CCCCOC(=O)NS(=O)(=O)c1sc(CC(C)C)cc1-c1ccc(OC(F)(F)F)c(Cn2ccnc2)c1,,aqueous buffer,"pH 7.4, 37 °C",52 µM
COC(=O)CN(CCCc1ccccc1)CC(=O)N[C@@H](Cc1c[nH]cn1)c1nc(C)no1,,PBS,"24 h, pH 7.4",172 µM
CCc1cnc2c(c1)[C@@H](N1CCOc3c(cc(Cn4ccnc4)cc3-c3cn(C)nc3C(F)(F)F)C1=O)CCC2,,PBS,"1 h, pH 7.4",74 µM
CCCCOC(=O)NS(=O)(=O)c1sc(CC(C)C)cc1-c1ccc2c(c1)CN(C(C)=O)CC2,,aqueous buffer,"pH 7.4, 37 °C",31 µM
CN[C@@H]1CCN(c2ccc(Nc3cc(NC4CC4)n4ncc(C#N)c4n3)cc2NC(C)=O)C1,shake flask,PBS,"24 h, pH 7.4, 22 °C",64 µg/mL
